Hits are enriched below; roughly 3.3% of the tested compounds scored in any of these assays.
Jurkat viability: cytotoxicity toward Jurkat cells; Jurkat E6.1 viability, ATP luminescence, 48 h; inhibition, % at 4 µM; actives 1.2% (n = 56,000);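 active means inhibition above the mean inhibition of all tested compounds plus 3 SD, cut at about 28% in these data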
HTR1E antagonist: 5-HT1E (human) receptor antagonism; CHO 5-HT1E Ga15 NFAT-bla reporter, FRET, antagonist; inhibition, % at 6 µM; P28566; actives 0.99% (n = 65,000);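 active means inhibition above a set limit, the mean inhibition across every tested compound plus 3 SD, cut at about 29% in these data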;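 further: signal is the 460 over 535 nm emission ratio of beta-lactamase substrate; 0% = agonist plus DMSO wells and 100% = wells without agonist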
HTR1E agonist: agonists of human 5-HT1E serotonin receptor; actives 0.69% (n = 65,000); P28566; activation, % at 6 µM; CHO 5-HT1E Ga15 NFAT-bla reporter, FRET; 0% DMSO wells, 100% control agonist wells;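 active means activation above a set limit, the screen-wide mean activation plus 3 SD, cut at about 8.5% in these data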;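 further: 100% = positive control agonist at 1 µM giving full maximal response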
5-HT1A blocker: 5-HT1a (human) receptor antagonism; CHO 5-HT1a Ga15 NFAT-bla reporter, antagonist mode; actives 0.68% (n = 62,000); P08908; inhibition, % at 10 µM;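 active means inhibition above the mean of all tested compounds plus 3 SD, cut at about 43% in these data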;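 further: receptor stimulated by 5-CT agonist at 100 nM near EC80; beta-lactamase reporter measured by ratiometric fluorescence of a cleavable substrate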
Target sequence (P08908 whole entry, looked up): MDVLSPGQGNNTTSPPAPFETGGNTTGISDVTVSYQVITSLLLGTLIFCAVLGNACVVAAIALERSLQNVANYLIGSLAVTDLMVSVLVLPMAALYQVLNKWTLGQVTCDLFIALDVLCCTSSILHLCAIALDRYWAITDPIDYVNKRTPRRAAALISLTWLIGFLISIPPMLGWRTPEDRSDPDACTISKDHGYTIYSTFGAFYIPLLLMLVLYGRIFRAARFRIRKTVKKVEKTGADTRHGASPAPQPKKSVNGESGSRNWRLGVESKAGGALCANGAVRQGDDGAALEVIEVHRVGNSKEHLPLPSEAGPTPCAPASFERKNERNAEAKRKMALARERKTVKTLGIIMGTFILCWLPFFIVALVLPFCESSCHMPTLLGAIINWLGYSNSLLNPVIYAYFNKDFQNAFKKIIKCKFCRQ
HTR1A agonist: agonists of human 5-HT1a serotonin receptor. CHO 5-HT1a Ga15 NFAT-bla reporter, FRET ratio; 0% basal, 100% maximal reference agonist. actives 0.56% (n = 65,000). P08908. activation, % at 10 µM;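 active means activation above the screen-wide mean activation plus 3 SD, cut at about 19% in these data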;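 further: 0% = DMSO wells and 100% = 5-CT at EC100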
HEK293 NFkB inh: lowers PMA/ionomycin-induced NF-kB signal in HEK293 cells; HEK-293 NF-kB luciferase reporter, luminescence; inhibition, % at 3 µM; actives 0.21% (n = 62,000);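 active means inhibition above the mean of all tested compounds plus 3 SD, cut at about 40% in these data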;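 further: 0% = stimulated DMSO wells and 100% = 10 µM reference inhibitor 5653914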
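System – HEK-293 cells with stable firefly luciferase reporter driven by four HIV NF-kB elements · Doses – one dose, 3 µM · Schedule – 1 h compound pre-incubation, 16 h PMA/ionomycin at 37 °C · Technique – luminescence from luciferase substrate reagent · Measure – percent inhibition normalized per plate to DMSO and reference-inhibitor controls · Replicates – tested once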
Active calls of the source: *.

CC(C)(C)OC(=O)NC(CCCCNC=O)C(=O)O (centres undefined) was read as Jurkat viability 0, HTR1E antagonist 16, HTR1E agonist 1, 5-HT1A blocker 0, HTR1A agonist -2 and HEK293 NFkB inh 22.
`COc1ccc(N2CCN(CCNC(=O)C3CCN(S(=O)(=O)c4cccs4)CC3)CC2)cc1` gave Jurkat viability 4, HTR1E antagonist -4, HTR1E agonist -1, 5-HT1A blocker -4, HTR1A agonist 0 and HEK293 NFkB inh -5.
`CCOc1ccc(-n2cc(C(=O)Nc3cccc(C)n3)c3cc(OC)c(OC)cc3c2=O)cc1` gave Jurkat viability -4, HTR1E antagonist -6, HTR1E agonist 0, 5-HT1A blocker 4, HTR1A agonist 1 and HEK293 NFkB inh 21.
`CCOc1ccc(S(=O)(=O)Nc2cc(OC)ccc2OC)cc1` gave Jurkat viability 96*, HTR1E antagonist 65*, HTR1E agonist 0, 5-HT1A blocker 52*, HTR1A agonist -2 and HEK293 NFkB inh 33.
Screening O=C(Nc1ccc2oc(Cc3ccc(Cl)cc3)nc2c1)c1cccnc1 returned Jurkat viability 34*, HTR1E antagonist 3, HTR1E agonist 1, 5-HT1A blocker 3, HTR1A agonist -1 and HEK293 NFkB inh -10.
Screening COc1ccccc1C(=O)N1CCN(Cc2ccc3c(c2)OCO3)CC1 returned HTR1E antagonist 2, HTR1E agonist 8.8* and HTR1A agonist -2.
Screening CCCCCCNC(=O)c1c(N)n(/N=C/c2ccco2)c2nc3ccccc3nc12 returned Jurkat viability -5, HTR1E antagonist 2, HTR1E agonist 3, 5-HT1A blocker -8, HTR1A agonist 31* and HEK293 NFkB inh 8.
Cc1c(C)[n+](=O)c2c(n1[O-])CCCCC2 was read as Jurkat viability -1, HTR1E antagonist -8, HTR1E agonist 23*, 5-HT1A blocker -6, HTR1A agonist 1 and HEK293 NFkB inh 22.
Screening Cc1cc(Cl)ccc1OCCCC(N)=O returned Jurkat viability -5, HTR1E antagonist -9, HTR1E agonist -1, 5-HT1A blocker 1, HTR1A agonist 0 and HEK293 NFkB inh 6.
For Nc1nc(-c2ccccc2)cc(N2CCCCC2)n1 the results were Jurkat viability 78*, HTR1E antagonist 17, HTR1E agonist 1, 5-HT1A blocker 31, HTR1A agonist 0 and HEK293 NFkB inh 29.
For CC(C(=O)Nc1ccccc1-c1ccccc1)N1CCN(C(=O)c2ccco2)CC1 (centres undefined) the results were Jurkat viability 6, HTR1E antagonist -8, HTR1E agonist -1, 5-HT1A blocker -3, HTR1A agonist 0 and HEK293 NFkB inh 7.
For CCCCCn1c(=N)n(CC(O)COc2ccccc2OC)c2ccccc21 (centres undefined) the results were Jurkat viability 12, HTR1E antagonist 11, HTR1E agonist 0, 5-HT1A blocker 64*, HTR1A agonist 0 and HEK293 NFkB inh 8.
Screening Nc1c(C(=O)Nc2ccc(Cl)cc2)oc2ccccc12 returned Jurkat viability 2, HTR1E antagonist 6, HTR1E agonist 1, 5-HT1A blocker 26, HTR1A agonist 0 and HEK293 NFkB inh -81.
CCn1cnc2sc(C(=O)N3CCN(Cc4ccc5c(c4)OCO5)CC3)c(C)c2c1=O was read as Jurkat viability 4, HTR1E antagonist 3, HTR1E agonist 0, 5-HT1A blocker 5, HTR1A agonist -2 and HEK293 NFkB inh 16.
For Nc1nc(CSCc2ccccc2)nc(N2CCOCC2)n1 the results were Jurkat viability -10, HTR1E antagonist 17, HTR1E agonist 0, 5-HT1A blocker -2, HTR1A agonist -1 and HEK293 NFkB inh 0.
For Cc1nn(C)cc1C1C2=C(CC(C)(C)CC2=O)OC2=C1C(=O)CC(C)(C)C2 the results were HTR1E antagonist -8, HTR1E agonist 1 and HTR1A agonist 3.
Screening N#C/C(=C(/O)COC(=O)Cc1c[nH]c2ccccc12)c1nc2ccccc2[nH]1 returned Jurkat viability -3, HTR1E antagonist -1, HTR1E agonist 5, 5-HT1A blocker 12, HTR1A agonist 32* and HEK293 NFkB inh 4.

Bioassay records: PubChem, The Scripps Research Institute Molecular Screening Center
